The text below walks through data of ChEMBL document CHEMBL1154491, “Synthesis, structure, antimicrobial and antioxidant investigations of dicoumarol and related compounds” (Eur J Med Chem, 2008).

In brackets after ≈: the same amount, converted by molar mass. Activity calls are given as the source filed them. The calls are words filed in the database; no cut-off is given here.

In one series the test system is Cutibacterium acnes. In words: Antimicrobial activity against 1X10'-3 cfu/ml Propionibacterium acnes ATCC 11827 after 1 to 4 days. In kind it is functional. An outline of the steps: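 Compounds were taken from an acetone stock (10 mg/mL), diluted in culture medium and set up as serial dilutions with duplicate blanks. After 1–4 days of incubation, bacterial growth was estimated by turbidimetry or agar plating to give the MIC.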

The subject of series [1] is Staphylococcus epidermidis. In words: Antimicrobial activity against 1.6X10'-3 cfu/ml Staphylococcus epidermidis ATCC 12228 after 1 to 4 days. Type of series: functional. The procedure, abridged:
(§1)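 Compounds were dissolved in acetone (10 mg/mL stock) and diluted with culture medium into serial dilutions. Tests used Mueller-Hinton broth with 1% Tween 20, incubated aerobically at 36 ± 1 °C for 1–4 days alongside duplicate blanks. Growth was scored by turbidimetry or by plating on agar, and MIC was recorded.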

A further series has as its system Staphylococcus aureus. As to the kind of experiment: Antimicrobial activity against 1.5X10'-3 cfu/ml Staphylococcus aureus ATCC 6538 after 1 to 4 days. Type of series: functional. The procedure, abridged:
as §1

Series [2] can be described thus: Antioxidant activity assessed as ABTS radical scavenging activity by TEAC method. In kind it is functional. An outline of the steps: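 The ABTS radical cation was diluted in PBS, pH 7.4, to an absorbance of 0.70 ± 0.02 at 734 nm at 37 °C. Graded dilutions of compound were added, and absorbance was read at 5, 10, 15 and 20 min after addition.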
The next series relates to Mus musculus. In words: Acute toxicity in mouse at 2 g/kg. The settings on record: in vivo.

`O=c1oc2ccccc2c(O)c1C(c1cccc(O)c1O)c1c(O)c2ccccc2oc1=O`: the MIC against Cutibacterium acnes was 0.5 mg/L (≈ 1.13 µM); in series [1], 1.9 mg/L (≈ 4.28 µM); in the series on Staphylococcus aureus, 6.5 mg/L (≈ 14.6 µM). For the same molecule, in series [2], the result was Active. Besides, in the series on Mus musculus, the Activity entry was “Non-toxic”.
Turning to `O=c1c(C(c2ccccc2)c2c(O)oc3ccccc3c2=O)c(O)oc2ccccc12`, in series [2], the outcome was Active.
On the same count and under the same terms, next, `COc1cc(C(c2c(O)oc3ccccc3c2=O)c2c(O)oc3ccccc3c2=O)cc(OC)c1OC`: “Active”.
Take `O=c1c(C(c2ccc(C(c3c(O)oc4ccccc4c3=O)c3c(O)oc4ccccc4c3=O)cc2)c2c(O)oc3ccccc3c2=O)c(O)oc2ccccc12`: the outcome in series [2] was Active. Moreover, the Activity entry in the series on Mus musculus is on record as “Non-toxic”.
For `COc1ccc(C(c2c(O)c3ccccc3oc2=O)c2c(O)c3ccccc3oc2=O)cc1`, in that order: “Active” and “Non-toxic”.
In the case of `O=c1oc2ccccc2c(O)c1C(c1cc([N+](=O)[O-])ccc1O)c1c(O)c2ccccc2oc1=O`, in series [2], the result was Active.
On to `O=c1c(C(c2ccc([N+](=O)[O-])cc2)c2c(O)oc3ccccc3c2=O)c(O)oc2ccccc12`, for which the MIC came out at 0.5 mg/L (≈ 1.09 µM) against Cutibacterium acnes, 1.3 mg/L (≈ 2.84 µM) in series [1] and 3.7 mg/L (≈ 8.09 µM) against Staphylococcus aureus. The outcome in series [2] was Active. In addition, in the series on Mus musculus, the Activity result is recorded as “Non-toxic”.
On to `Cc1ccc(C(c2c(O)c3ccccc3oc2=O)c2c(O)c3ccccc3oc2=O)cc1`, for which the result in series [2] was Active. Also, the Activity entry in the series with Mus musculus was “Non-toxic”.

What is called MIC is the lowest concentration found to suppress growth.
